Calls of active or inactive are those of the source.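 The calls were made as follows: active = fold change below the hit cutoff of 0.7; inactive = the rest.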
What follows are compounds tested against Nuclear receptor ROR-alpha (Homo sapiens) (UniProt P35398) (assay: decrease of GAL4-RORa LBD luciferase signal – cell-based, luminescence, assay provider, RORA inverse agonist project, late-stage follow-up (AID 463078)). Conditions: HEK293T GAL4-RORa LBD luciferase reporter, 20 h; at 10 µM; stronger effect = lower value.
Nuclear receptor ROR-alpha (Homo sapiens), sequence (P35398 whole entry, looked up, the tested form may be a part): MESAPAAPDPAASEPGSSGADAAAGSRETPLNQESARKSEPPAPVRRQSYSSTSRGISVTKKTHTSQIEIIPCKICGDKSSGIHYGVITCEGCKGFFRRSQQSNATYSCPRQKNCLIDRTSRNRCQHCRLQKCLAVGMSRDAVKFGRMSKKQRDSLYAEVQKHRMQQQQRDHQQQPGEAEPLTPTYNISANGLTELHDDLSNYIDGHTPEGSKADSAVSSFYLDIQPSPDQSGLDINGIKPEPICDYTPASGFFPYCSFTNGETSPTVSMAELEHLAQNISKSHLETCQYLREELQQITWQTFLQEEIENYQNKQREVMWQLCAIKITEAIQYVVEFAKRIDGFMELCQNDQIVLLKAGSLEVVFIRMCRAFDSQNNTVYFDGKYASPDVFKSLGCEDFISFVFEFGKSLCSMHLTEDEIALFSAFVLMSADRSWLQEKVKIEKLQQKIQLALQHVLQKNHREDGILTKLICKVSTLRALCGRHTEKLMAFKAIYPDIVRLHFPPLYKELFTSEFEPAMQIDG
Summary of the method: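 Assay system: HEK293T cells with GAL4-RORα LBD and UAS-luciferase; Compound: single nominal 10 µM dose per test compound; Timing: 20 h compound exposure; Measured by: luminescence; Read-out: mean fold change relative to DMSO vehicle; Controls: DMSO vehicle wells; Repeats: six replicates.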
`O=C(Nc1ccc(C(O)(C(F)(F)F)C(F)(F)F)cc1)c1ccccc1C(F)(F)F` was tested, and the fold change was 0.806 (inactive).
For `O=C(Nc1ccc(C(O)(C(F)(F)F)C(F)(F)F)cc1)c1ccc(Cl)cc1`, the fold change was 1.23 (inactive).
With `O=C(Nc1ccc(C(O)(C(F)(F)F)C(F)(F)F)cc1)c1ccc(F)cc1Cl` the fold change was 1.1 (inactive).
For `O=C(Nc1ccc(C(O)(C(F)(F)F)C(F)(F)F)cc1)c1c(F)cccc1F`, the fold change was 0.944 (inactive).
For `O=C(Nc1ccc(C(O)(C(F)(F)F)C(F)(F)F)cc1)c1ccc(F)cc1F`, the fold change was 1.71 (inactive).
In the case of `O=S(=O)(Nc1ccc(C(O)(C(F)(F)F)C(F)(F)F)cc1)c1cccs1`, the fold change is reported as 0.63.

Source: PubChem BioAssay AID463078 (The Scripps Research Institute Molecular Screening Center, 2010)
